What was measured:
RNA A [1] = assay: Thiazole orange fluorescence enhancement on RNA binding
RNA B = assay: Thiazole orange fluorescence enhancement on RNA binding; set-up: species or system human; conditions: thiazole orange 2.6 µM, RNA 2 µM
In short: (§1)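 Fold rise in thiazole orange fluorescence, with the dye at 2.6 µM and each RNA at 2 µM. RNA A is an in vitro selected aptamer stem-loop, used as supplied. RNA B (human pre-miRNA 23b sequence) and control stem-loop RNA C were 2'-ACE-deprotected (100 mM acetic acid, TEMED to pH 3.8, 60 °C, 30 min), phenol/chloroform-extracted, ethanol-precipitated and kept in water at −20 °C.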

RNA C = assay: as above; conditions: thiazole orange 2.6 µM, RNA 2 µM
In short: as §1

RNA A [2] = assay: Thiazole orange fluorescent intercalator displacement; assay type: binding; conditions: read-out: Dissociation constants (FID); apparent KD from IC50, competitive model; 50 mM Bis-Tris·HCl pH 7.0, 100 mM NaCl, 10 mM MgCl2, 50 nM thiazole orange, 100 nM RNA A, 25 °C; average of three independent measurements ± SD

CN1C(=Cc2cc[n+](C)c3ccccc23)Sc2ccccc21 [thiazole orange]
Fold stimulation of thiazole orange fluorescence by RNA A (RNA A [1]; thiazole orange 50 nM, RNA A 100 nM): ~20 fold | Fold enhancement of thiazole orange fluorescence by RNA A (RNA A [1]; thiazole orange 2.6 µM, RNA 2 µM): 2308 fold | Fold enhancement of thiazole orange fluorescence by RNA B (RNA B): 977 fold | Fold enhancement of thiazole orange fluorescence by control RNA C (RNA C): 96 fold

NC[C@H]1O[C@H](O[C@H]2[C@H](O)[C@@H](O[C@H]3O[C@H](CO)[C@@H](O)[C@H](N)[C@H]3O)[C@H](N)C[C@@H]2N)[C@H](O)[C@@H](O)[C@@H]1O [compound 8, kanamycin]
Kd (RNA A [2]): > 100 µM

NC[C@@H]1O[C@H](O[C@H]2[C@@H](O)[C@H](O[C@H]3[C@@H](O)[C@H](N)C[C@H](N)[C@H]3O[C@H]3O[C@H](CN)[C@@H](O)[C@H](O)[C@H]3N)O[C@@H]2CO)[C@H](N)[C@@H](O)[C@@H]1O [compound 7, neomycin]
Kd (RNA A [2]): > 60 µM

Source: paper PMC2585546 (Bioorganic & medicinal chemistry, 2008)
